Published values of several laboratories.
Compare with care: the assays were run in different laboratories.
Target: Sodium-dependent serotonin transporter (SLC6A4, Homo sapiens, UniProt P31645)

Structure (SMILES)	assay	conditions	measurement	result
CN[C@@H](C)C(=O)c1ccccc1	calcium signal, agonist, fluorescence	–	EC50	15.3 µM
OC(c1ccc(F)cc1)C(F)(F)CCN1CCC(O)(c2ccc(Cl)cc2)CC1 (racemic)	ligand displacement, radioligand	–	Ki	1.99 µM
CC(=O)N1C[C@@H](CCN2CC=C(c3c[nH]c4cc(Cl)ccc34)CC2)c2ccccc21	ligand displacement, radioligand	cell membranes	IC50	0.0438 µM
C[C@H](N)Cn1ncc2ccc3c(c21)CCCO3	ligand displacement, radioligand	–	Ki	62.5 µM
CCOC(=O)[C@@]12C[C@@H]1[C@@H](n1cnc3c(NC)nc(C#Cc4ccc(Cl)s4)nc31)[C@H](O)[C@@H]2O	ligand displacement, radioligand	cell membranes	Ki	> 10 µM
C[C@@H](NC(=O)[C@@H](N)Cc1ccc(O)cc1)C(=O)NCC(=O)N[C@@H](Cc1ccccc1)C(=O)N(C)CCC[C@@]1(c2ccc(F)cc2)OCc2cc(C#N)ccc21	ligand displacement, radioligand	–	Ki	0.28 µM
CNC(C)(C)C(=O)c1ccccc1	calcium signal, agonist, fluorescence	–	EC50	12.9 µM
CC(N)CCc1ccccc1Cl (stereo not shown)	transporter uptake, inhibitor, radiometric	–	Ki	24 µM
CNc1nc(C#Cc2ccc(Br)s2)nc2c1ncn2[C@H]1[C@H](O)[C@H](O)[C@]2(C(=O)OC)C[C@H]12	ligand displacement, radioligand	cell membranes	Ki	> 10 µM
Clc1ccc2c(C3CCN(CCc4c[nH]c5ccccc45)CC3)c[nH]c2c1	transporter uptake, inhibitor, radiometric	–	Ki	0.053 µM
COc1cc(C(=O)N2CC[C@@H](O)[C@@H](N)C2)cc2nc(-c3cc4ccccc4n3CC3CC3)n(C)c12	transporter uptake	–	IC50	50.1 µM
Clc1ccc2c(C3=CCN(CCc4c[nH]c5ccccc45)CC3)c[nH]c2c1	ligand displacement, radioligand	cell membranes	IC50	0.0255 µM
CNc1nc2cc(OCCCCN3CCN(c4cccc(Cl)c4Cl)CC3)ccc2s1	ligand displacement, radioligand	–	Ki	0.45 µM
